We go through 42 compounds from ChEMBL document CHEMBL1122815, “Synthesis and hypoglycemic activity of N-alkylated hydrazonopropionic acids” (J Med Chem, 1985).

The first series has as its system Cavia porcellus. The experiment in a line: Hypoglycemic activity at a dose of 20 mg/kg administered intraperitoneally. It is filed as functional. The conditions noted are these: dose 50 mg/kg; route intraperitoneal; in the assay text read “50 mg/kg” for “20 mg/kg”. The method, boiled down:
(§1)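 Guinea pigs fasted from about 20 h before and throughout the study, with free access to water; six animals per dose group. Compound was given ip as a neutral solution, and a parallel control group received physiological NaCl ip. Ear-vein blood (10 μL) was taken before dosing and then hourly to 6 h. Glucose was measured by hexokinase on the hemolysate. The effect was calculated as the % difference of the lowest glucose relative to the initial value. U-test, p ≤ 0.05.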
For the compound `CCCCCCCCCN/N=C(\C)C(=O)O`, the “Decrease in blood glucose” value is on record as 25%.

In the next series the test system is Cavia porcellus. The series can be described thus: Hypoglycemic activity was given as differences between the mean changes in blood glucose concentration in control group and the treated group after a dose of 25 mg/kg, ip. The series is classed as functional. The conditions noted are these: route intraperitoneal. A digest of the protocol:
as §1
For `CCCN/N=C(\C)C(=O)O`, the “Decrease in blood glucose” value was 24%. The same measure, in the same setting: with `COCCCCCCN/N=C(\C)C(=O)O` the figure was 22%. In the case of `C/C(=N\NCc1ccccc1)C(=O)O`, the “Decrease in blood glucose” value worked out at 7%.

Take `C/C(=N\NCCCC1CCCC1)C(=O)O`: the “Decrease in blood glucose” value turned out to be 68%. Take `C/C(=N\NCCOc1ccccc1)C(=O)O`: the “Decrease in blood glucose” value is given as 22%. The same measure, in the same setting: with `C/C(=C\CN/N=C(\C)C(=O)O)c1ccccc1` the figure was 20%; with `C/C(=N\NCCc1cccc(C)c1)C(=O)[O-].[Na+]`, 24%. Still for that read-out and setting: as for `C/C(=N\NCCc1ccc(C)cc1)C(=O)O`, the figure is 8%; as for `CCC(C)CCCN/N=C(\C)C(=O)O` (centres undefined), 41%.

For `C/C(=N\NCCc1ccc(F)cc1)C(=O)O`, the “Decrease in blood glucose” value amounted to 21%. Turning to `C/C(=N\NCCCCc1ccccc1)C(=O)[O-].[Na+]`, the “Decrease in blood glucose” value was 34%.

Regarding `C/C(=N\NCC/C=C/c1ccccc1)C(=O)O`, the “Decrease in blood glucose” value came out at 15%.

In the case of `CCC/C=C/CN/N=C(\C)C(=O)O`, the “Decrease in blood glucose” value is reported as 43%. Still for that read-out and setting: as for `CCCCN/N=C(\C)C(=O)O`, the figure is 41%; as for `C/C(=N\NCCCC1CCCCC1)C(=O)[O-].[Na+]`, 13%; as for `COc1ccc(CCN/N=C(\C)C(=O)O)cc1`, 7%.

Take `C=CCCCCN/N=C(\C)C(=O)[O-].[Na+]`: the “Decrease in blood glucose” value was 60%.

Consider `C/C(=N\NC/C=C/c1ccccc1)C(=O)[O-].[Na+]`, for which the “Decrease in blood glucose” value came to 15%.

As to `C/C(=N\NC/C=C/c1cccc(Cl)c1)C(=O)O`, the “Decrease in blood glucose” value is 14%. As for `CCCCCCCCN/N=C(\C)C(=O)O`, the “Decrease in blood glucose” value was 69%.

Turning to `C/C(=N\NC/C=C/c1ccc(Cl)cc1)C(=O)O`, the “Decrease in blood glucose” value was 9%. With `CCCCCCN/N=C(\C)C(=O)O`, the “Decrease in blood glucose” value is reported as 72%.

For `CC/C=C/CCN/N=C(\C)C(=O)O`, the “Decrease in blood glucose” value is 82%. Still for that read-out and setting: with `CCCCCN/N=C(\C)C(=O)[O-].[Na+]` the figure was 45%; with `CCCOCCCCN/N=C(\C)C(=O)O`, 22%. For `CCCCCCCN/N=C(\C)C(=O)O`, the “Decrease in blood glucose” value is 70%.

For the compound `CCCCCC(C)N/N=C(\C)C(=O)O` (centres undefined), the “Decrease in blood glucose” value came to 45%.

Regarding `C/C(=N\NCCC1CCCCC1)C(=O)O`, the “Decrease in blood glucose” value stood at 48%.

On to `CCOC(=O)/C(C)=N/NCCc1ccccc1`, for which the “Decrease in blood glucose” value is reported as 14%. With `C/C(=N\NCCc1ccc(Cl)cc1)C(=O)O`, the “Decrease in blood glucose” value came out at 11%. Same read-out and setting: as for `N=C(N)NC(=N)NCCc1ccccc1` [PHENFORMIN], the figure is 70%; as for `C/C(=N\NCCc1ccccc1)C(=O)O`, 40%. On to `C/C(=N\NC/C=C/c1cccc(C)c1)C(=O)O`, for which the “Decrease in blood glucose” value is 22%.

The subject of a further series is Cavia porcellus. The series can be described thus: Hypoglycemic activity was given as differences between the mean changes in blood glucose concentration in control group and the treated group after a dose of 50 mg/kg, ip. The following applies: route intraperitoneal. The series is classed as functional. The method, boiled down: as §1
`C/C(=N\NCCc1ccccc1)C(N)=O`: the “Decrease in blood glucose” value is recorded as 15%. Consider `C/C(=N\NCCc1ccccc1C)C(=O)O`, for which the “Decrease in blood glucose” value came to 14%.

For `C/C(=N\NCCc1cccc(C(F)(F)F)c1)C(=O)O`, the “Decrease in blood glucose” value is 13%.

Consider `C/C(=N\NC(C)Cc1ccccc1)C(=O)[O-].[Na+]` (centres undefined), for which the “Decrease in blood glucose” value stood at 14%.

Take `C/C(=N\NCC(C)Cc1ccccc1)C(=O)O` (centres undefined): the “Decrease in blood glucose” value is given as 22%. Same read-out and setting: with `C/C(=N\NCC(C)c1ccccc1)C(=O)[O-].[Na+]` (centres undefined) the figure was 15%; with `C/C(=N\NC/C=C/c1cccc(Cl)c1)C(=O)O`, 6%; with `C/C(=N\NCCCc1ccccc1)C(=O)[O-].[Na+]`, 23%.

System in the next series: not listed separately
The experiment in a line: Lethal dose on oral administration to rats was determined. It is filed as toxicity, organism-based. The following applies: rat, in vivo.
Turning to `C/C(=C/c1ccccc1)CN/N=C(\C)C(=O)O`, the median lethal dose (LD50) stood at 680 mg/kg. Same read-out and setting: as for `C/C(=N\NCCC1CCCCC1)C(=O)O`, the figure is 520 mg/kg.

In general, LD50 refers to the dose at which mortality reaches 50%. Low readings indicate greater toxicity, high ones lower toxicity.
